Experimental data reported in ChEMBL document CHEMBL1799953, “Backbone cyclic peptide inhibitors of protein kinase B (PKB/Akt)” (J Med Chem, 2011).
*1 amine or outer side, *2 acyl side, *3 side chain or, on linkers, in order; H or OH if unused. Where a SMILES comes first, the peptide text is derived from it. Bridges are numbered along the chain shown (N, C = ends). [ ]: non-standard residue; d: D form. N(6-aminohexyl)Gly = O=C(CN(CCCCCCN[*:3])[*:1])[*:2]; NGly(3-aminopropyl) = O=C(CN(CCCN[*:3])[*:1])[*:2]; N(2-Aminoethyl)Gly = O=C(CN(CCN[*:3])[*:1])[*:2]; Gly(N-(CH2)6NH2) = NCCCCCCNCC(=O)O; Gly(N-2-aminoethyl) = NCCNCC(=O)O; Gly(N(CH2)3NH2) = NCCCNCC(=O)O; hLeu = CC(C)CC[C@H](N)C(=O)O; Nva = CCC[C@H](N)C(=O)O; Dap = NC[C@H](N)C(=O)O; CO = O=C([*:1])[*:2]; Nlys = NCCCCNCC(=O)O

Experiments:
[1] = biological target: T1, RAC-alpha serine/threonine-protein kinase (Homo sapiens, UniProt P31749); assay: Inhibition of Akt using RPRTSSF peptide and [gamma32]ATP by cell-free radioactive assay
T1 sequence (P31749 whole entry): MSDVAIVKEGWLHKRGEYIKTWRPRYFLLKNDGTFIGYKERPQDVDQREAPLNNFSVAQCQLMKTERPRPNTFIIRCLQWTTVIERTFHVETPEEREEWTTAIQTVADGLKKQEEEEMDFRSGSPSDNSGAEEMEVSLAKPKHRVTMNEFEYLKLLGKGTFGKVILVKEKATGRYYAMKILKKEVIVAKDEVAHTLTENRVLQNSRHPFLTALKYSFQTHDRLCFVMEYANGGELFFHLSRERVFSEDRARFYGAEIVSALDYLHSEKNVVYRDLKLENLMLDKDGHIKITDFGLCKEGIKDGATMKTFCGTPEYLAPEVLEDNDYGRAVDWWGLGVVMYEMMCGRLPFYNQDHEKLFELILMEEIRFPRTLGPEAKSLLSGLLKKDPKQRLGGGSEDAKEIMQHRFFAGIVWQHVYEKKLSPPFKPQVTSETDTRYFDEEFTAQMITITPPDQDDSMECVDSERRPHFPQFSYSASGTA
Outline: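 Same reaction: HisΔPHPKBEEEFlag (0.005 units), 50 mM Hepes pH 7.4, 0.1 mM EGTA, 0.1% 2-mercaptoethanol, 10 mM magnesium acetate, 3 μM RPRTSSF, 10 μM [γ32P]ATP. Peptide stock concentration determined by UV spectrophotometry; reference peptide run in every assay.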

[2] = biological target: T1, RAC-alpha serine/threonine-protein kinase; assay: Inhibition of Akt using RPRTSSF peptide and [gamma32]ATP at 0.625 uM by cell-free radioactive assay relative to control

SMILES | IC50 [1] [nM] | inhibition [2] [%]
CCC[C@H](NC(=O)[C@H](CCCNC(=N)N)NC(=O)CN(CCCN)C(=O)[C@@H](N)CCCNC(=N)N)C(=O)N[C@@H](Cc1ccc(O)cc1)C(=O)N[C@@H](CN)C(=O)N[C@@H](CCC(C)C)C(=O)N(CCCN)CC(N)=O (H-R[Gly(N(CH2)3NH2)]R[Nva]Y[Dap][hLeu][Gly(N(CH2)3NH2)]-NH2) | 130 | 90
CCC[C@H](NC(=O)[C@H](CCCNC(=N)N)NC(=O)CN(CCN)C(=O)[C@@H](N)CCCNC(=N)N)C(=O)N[C@@H](Cc1ccc(O)cc1)C(=O)N[C@@H](CN)C(=O)N[C@@H](CCC(C)C)C(=O)N(CCCCN)CC(N)=O (H-R[Gly(N-2-aminoethyl)]R[Nva]Y[Dap][hLeu][Nlys]-NH2) | – | 84
CCC[C@H](NC(=O)[C@H](CCCNC(=N)N)NC(=O)CN(CCCCCCN)C(=O)[C@@H](N)CCCNC(=N)N)C(=O)N[C@@H](Cc1ccc(O)cc1)C(=O)N[C@@H](CN)C(=O)N[C@@H](CCC(C)C)C(=O)N(CCCCCCN)CC(N)=O (H-R[Gly(N-(CH2)6NH2)]R[Nva]Y[Dap][hLeu][Gly(N-(CH2)6NH2)]-NH2) | – | 57
CCC[C@H](NC(=O)[C@H](CCCNC(=N)N)NC(=O)CN(CCCCN)C(=O)[C@@H](N)CCCNC(=N)N)C(=O)N[C@@H](Cc1ccc(O)cc1)C(=O)N[C@@H](CN)C(=O)N[C@@H](CCC(C)C)C(=O)N(CCN)CC(N)=O (H-R[Nlys]R[Nva]Y[Dap][hLeu][Gly(N-2-aminoethyl)]-NH2) | – | 84
CCC[C@@H]1NC(=O)[C@H](CCCNC(=N)N)NC(=O)CNCCNC(=O)NCCN(CC(N)=O)C(=O)[C@H](CCC(C)C)NC(=O)[C@H](CN)NC(=O)[C@H](Cc2ccc(O)cc2)NC1=O (H-[N(2-Aminoethyl)Gly]R[Nva]Y[Dap][hLeu][N(2-Aminoethyl)Gly]-NH2; linker 1-7 via CO) | 390 | 64
CCC[C@@H]1NC(=O)[C@H](CCCNC(=N)N)NC(=O)CNCCCCCCNC(=O)NCCN(CC(N)=O)C(=O)[C@H](CCC(C)C)NC(=O)[C@H](CN)NC(=O)[C@H](Cc2ccc(O)cc2)NC1=O (H-[N(6-aminohexyl)Gly]R[Nva]Y[Dap][hLeu][N(2-Aminoethyl)Gly]-NH2; linker 1-7 via CO) | – | 26
CCC[C@@H]1NC(=O)[C@H](CCCNC(=N)N)NC(=O)CNCCCNC(=O)NCCN(CC(N)=O)C(=O)[C@H](CCC(C)C)NC(=O)[C@H](CN)NC(=O)[C@H](Cc2ccc(O)cc2)NC1=O (H-[NGly(3-aminopropyl)]R[Nva]Y[Dap][hLeu][N(2-Aminoethyl)Gly]-NH2; linker 1-7 via CO) | 240 | 84
CCC[C@@H]1NC(=O)[C@H](CCCNC(=N)N)NC(=O)CNCCCCNC(=O)NCCN(CC(N)=O)C(=O)[C@H](CCC(C)C)NC(=O)[C@H](CN)NC(=O)[C@H](Cc2ccc(O)cc2)NC1=O (H-[Nlys]R[Nva]Y[Dap][hLeu][N(2-Aminoethyl)Gly]-NH2; linker 1-7 via CO) | – | 32

The remaining lines, values ahead:

IC50 [1] [nM] | inhibition [2] [%] | SMILES
128 | 96 | CCC[C@H](NC(=O)[C@H](CCCNC(=N)N)NC(=O)CN(CCCN)C(=O)[C@@H](N)CCCNC(=N)N)C(=O)N[C@@H](Cc1ccc(O)cc1)C(=O)N[C@@H](CN)C(=O)N[C@@H](CCC(C)C)C(=O)N(CCCCN)CC(N)=O (H-R[Gly(N(CH2)3NH2)]R[Nva]Y[Dap][hLeu][Nlys]-NH2)
110 | 87 | CCC[C@H](NC(=O)[C@H](CCCNC(=N)N)NC(=O)CN(CCCCCCN)C(=O)[C@@H](N)CCCNC(=N)N)C(=O)N[C@@H](Cc1ccc(O)cc1)C(=O)N[C@@H](CN)C(=O)N[C@@H](CCC(C)C)C(=O)N(CCCN)CC(N)=O (H-R[Gly(N-(CH2)6NH2)]R[Nva]Y[Dap][hLeu][Gly(N(CH2)3NH2)]-NH2)
– | 83 | CCC[C@H](NC(=O)[C@H](CCCNC(=N)N)NC(=O)CN(CCCCCCN)C(=O)[C@@H](N)CCCNC(=N)N)C(=O)N[C@@H](Cc1ccc(O)cc1)C(=O)N[C@@H](CN)C(=O)N[C@@H](CCC(C)C)C(=O)N(CCN)CC(N)=O (H-R[Gly(N-(CH2)6NH2)]R[Nva]Y[Dap][hLeu][Gly(N-2-aminoethyl)]-NH2)
– | 88 | CCC[C@H](NC(=O)[C@H](CCCNC(=N)N)NC(=O)CN(CCCCCCN)C(=O)[C@@H](N)CCCNC(=N)N)C(=O)N[C@@H](Cc1ccc(O)cc1)C(=O)N[C@@H](CN)C(=O)N[C@@H](CCC(C)C)C(=O)N(CCCCN)CC(N)=O (H-R[Gly(N-(CH2)6NH2)]R[Nva]Y[Dap][hLeu][Nlys]-NH2)
150 | 91 | CCC[C@H](NC(=O)[C@H](CCCNC(=N)N)NC(=O)CN(CCCCN)C(=O)[C@@H](N)CCCNC(=N)N)C(=O)N[C@@H](Cc1ccc(O)cc1)C(=O)N[C@@H](CN)C(=O)N[C@@H](CCC(C)C)C(=O)N(CCCN)CC(N)=O (H-R[Nlys]R[Nva]Y[Dap][hLeu][Gly(N(CH2)3NH2)]-NH2)
– | 60 | CCC[C@H](NC(=O)[C@H](CCCNC(=N)N)NC(=O)CN(CCCCN)C(=O)[C@@H](N)CCCNC(=N)N)C(=O)N[C@@H](Cc1ccc(O)cc1)C(=O)N[C@@H](CN)C(=O)N[C@@H](CCC(C)C)C(=O)N(CCCCCCN)CC(N)=O (H-R[Nlys]R[Nva]Y[Dap][hLeu][Gly(N-(CH2)6NH2)]-NH2)
130 | 91 | CCC[C@H](NC(=O)[C@H](CCCNC(=N)N)NC(=O)CN(CCCCN)C(=O)[C@@H](N)CCCNC(=N)N)C(=O)N[C@@H](Cc1ccc(O)cc1)C(=O)N[C@@H](CN)C(=O)N[C@@H](CCC(C)C)C(=O)N(CCCCN)CC(N)=O (H-R[Nlys]R[Nva]Y[Dap][hLeu][Nlys]-NH2)
